# Measurements from the EternaBench riboswitch data.
# Tested on: MS2 coat protein
# Assay: apparent Kd, MS2 coat protein; higher = weaker binding; RNA-MaP array; FMN 200 µM where present
# In short: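 Green signal from SNAP-549-labelled MS2 coat protein was normalised to red-channel RNA signal and to the median Fmax of control clusters. The protein was titrated from 0.7 or 1.5 nM, doubling to 3 µM, without and then with constant ligand, over designs transcribed by stalled E. coli RNA polymerase on Illumina sequencing-chip clusters, in 100 mM Tris-HCl pH 7.5, 80 mM KCl, 4 mM MgCl2, BSA, DTT, yeast tRNA and Tween-20. The apparent Kd is the median of filtered per-cluster binding-curve fits.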
# [1] = designed as: ON switch for flavin mononucleotide, no ligand
# [2] = ligand present: flavin mononucleotide, designed as: ON switch for flavin mononucleotide
# [3] = designed as: OFF switch for flavin mononucleotide, no ligand
# [4] = ligand present: flavin mononucleotide, designed as: OFF switch for flavin mononucleotide
Sequence,apparent Kd [1] [nM],apparent Kd [2] [nM],apparent Kd [3] [nM],apparent Kd [4] [nM]
GUAGCUAUCGGAGGAUAUUCAUACCGGAAACGGACAUGAGGAUCACCCAUGUGGCGAAAGCAUUGGGAGAAGGCCGAUAGCUAC,576,19.7,,
CGUGCACAUGUAGGAUAUGGUUAUCUAUGUCUAGUUACUAGACAUAGAUAACCAGAAGGACAUGAGGAUCACCCAUGUAGCACG,,,346,275
AAGUGCUAAGGAUAUAUAUGGAUAUACAUUUAUGUAGAACUACAUGAGGAUCACCCAUGUAGAAGGUAGCAAUA,,,25.3,42.3
AAGGAACGAGGAUAUGCAGGUUGAGCUCGAGUUCGACCGGAACAUGAGGAUCACCCAUGUAGAAGGUGUAUCCC,,,24.1,24.4
GGCAGACAUGAGGAUCACCCAUGUCAGGAUAUGUGGCGAUCGUCGAUAGACGAUAGCCACAGAAGGGACAUGCC,,,23.9,39.5
AGGGAGUAAGGAUAUGCUGCUCGUCACUUGCGUGAUGAGUAGCAGAAGGUACAUGAGGAUCACCCAUGUAAAGA,,,30,22.9
GCGAAGAUAGCAGGAUAUAUGUUUCCUACAUGAGGAUCACCCAUGUAGGUGAUCAGCCGAGAAAAGUAGAAGGGCUAUCUUUGC,16.5,13.7,,
AUUAUGUUAGGAUAUGCUUAUGGUGGAUAGUCCAGUGUGGUGCAGAAGGGACAUGAGGAUCACCCAUGUGCUGA,,,53.8,60.6
CUUUUGUGAGGAUAUUAGUAGUAAAUAAAUAAAAUUAUUACUGAGAAGGUACAUGAGGAUCACCCAUGUUCCUC,,,18.3,25.5
UUUUUAUUUGCAGGAUAUUGUAUUUUAUUACAUCAAGAAGGGCAUUACAUGAGGAUCACCCAUGUCAUCCUAUGGUUAACUAGU,,,9.62,9.77
UGCAUGGUAGGAUAUACGGAACAUUAGGGUUUGUUGUGUGGACAUGAGGAUCACCCAUGUAGAAGGGCCGUGCU,,,45.5,78.6
CGCUGUCACGCAGGAUAUGCAUUGGAUUCCAAUGCAGAAGGGCGAUUACAUGAGGAUCACCCAUGUGUUGACAGUGAAGAAGAG,1250,76.3,,
GGAUAGGACAGAGGAUAUACGGAUAGGAUCUACUAUCUUUCUCAAAUAACAUGAGGAUCACCCAUGUAGAAGGCUGUCCUAUCG,,,21.5,122
GCGCACUAAGUGAGGAUAUCGUUUAUUUUUAGGAUCGAGAAGGCACAUGAGGAUCACCCAUGUUUGACGUGCGC,,,20.9,14.1
AGAUAUAACUCAGGAUAUCAGCAUGGGUAGAUUACAUGAGGAUCACCCAUGUGCAUGUCCCGGCAUGAGAAGGGAGUAACGCAA,81.8,27.4,,
UCCUUGUCCUGAGGAUAUCCGUGGUUACCGAAAGGAGAAGGCAGGACAUGAGGAUCACCCAUGUACCCAGAAAACGUGCAGAGU,,,125,381
ACUUGUAAGUAGAAGGCAGUCAUUAUAUUAAUCAUGUAGACAUGAGGAUCACCCAUGUAGAGUACUGAGGAUAUACAUCGAUAG,,,12.5,9.85
GGAAAGUGAGGAUAUGGUAAUUUAAUUAUUAAUUAAUUAAUCCAGAAGGCACAUGAGGAUCACCCAUGUAAAUG,,,35.9,61.5
GUAUUGUGAGGAUAUCCAAUAUAUGACAUGAGGAUCACCCAUGUUUCCACUCGUACCUCCGGAGAAGGCACAGUUU,,,28.3,24.3
UUGGACGUCGUAGGAUAUGUAGGAUAUUCCUACAUGAGGAUCACCCAUGUUGCCAUGGAAGAAGGACAGAAGGACGAUGUCCAU,253,4.48,,
AAAAAGUGAGGAUAUACAUGAGAAAAAAAAAUGUAAAAAAAACAUGAGGAUCACCCAUGUAGAAGGCACAAAAA,,,49.7,82.7
GUAGCAUACCGAGGAUAUUCAACGACAAAGUCGACAUGAGGAUCACCCAUGUGGCGAAAGCCUUGGGAGAAGGCGGAAUGCUAC,16.5,11.1,,
AUUUUAAUGUCAGGAUAUGUUAGUUUAUACAUAGUAGAAGGGAUAAUUAUACUCAUGUACAUGAGGAUCACCCAUGUUAAAUAA,163,98.1,,
CGCACUUAGCGAGGAUAUGUAAAACAUGAGGAUCACCCAUGUGAUUUAGCUCCAAUUUUAAUGACACAGAAGGCGCUUAGUGCG,,,22.2,15.8
